Assay: Toxicity liver stage against HepG2, at 10uM
Assay type: cell-based
Design: test concentration 10 uM, cell line HepG2-A16-CD81EGFP
Conditions: human, HepG2-A16-CD81EGFP cells; read-out: INHIBITION
In short: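 Uninfected HepG2-A16-CD81EGFP cells, 3 × 10^3 per well, 1536-well, plated on prespotted compound at 10 μM final, parasite-free screening media added to match infected plates; puromycin 10 μM positive, DMSO 0.5% negative; run in parallel with 48 h PbLuc assay at 37 °C, 5% CO2; viability by CellTiter-Glo luminescence, normalized to controls.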

Compound | cytotoxicity at 10 µM [%]
COCCn1c(-c2cccc(OC)c2)cnc1NC(=O)NCC(C)C | 11.4
CSCCC(Nc1nc(C)cc(C)n1)C(=O)NCC1CCOCC1 (stereo unspecified) | -3.45
COCCN(Cc1ccoc1)C(=O)c1ccc(Cl)s1 | 12.3
CCSc1ccccc1C(=O)N(CCOC)Cc1ccoc1 | 13.8
CCS(=O)(=O)NCc1nc(C)cc(N2CCCC2)n1 | -0.714
CN(C)C(=O)N1CC(=O)NCC12CCN(C(=O)c1ccco1)C2 (stereo unspecified) | -0.125
O=C1CC2(CCCCN2C(=O)c2ccoc2)CN1Cc1ccccc1 (stereo unspecified) | 6.35
C[C@@H]1C[C@H]2CN(S(=O)(=O)c3ccc(F)cc3)C[C@H]2O1 | 3.26
CC(C)n1cnc(C2CN(C)c3ccc(C(=O)NC4CCCC4)cc32)n1 (stereo unspecified) | 10.4
O=C1[C@@H]2CCN(Cc3ccc(F)cc3)C[C@@H]2OCCN1c1cccnc1 | 8.82
CN1CC[C@]2(CN(Cc3cccs3)C[C@H]2c2ccccc2)C1=O | 9.82
CCO[C@@H]1CCN(c2ccc(C)nn2)[C@@H]1Cc1cnn(C)c1 | 2.2
COCC1CC2(CCNCC2)CN1c1ncccn1 (stereo unspecified) | 7.51
COc1ccc(C2CC(=O)Nc3nc(N4CCOCC4)sc32)cc1 (stereo unspecified) | 10.8
Cc1cc(C)n(CCNCc2cc(-c3ccc(Cl)cc3)c[nH]c2=O)n1 | -2.38
CC(C)C(=O)N1CCCC(Cc2ccccn2)C1 (stereo unspecified) | -5.3
Cc1n[nH]c(C)c1-c1nccnc1CC1CCNC1 (stereo unspecified) | -4.96
Cc1n[nH]c(C)c1S(=O)(=O)N1CCC(Oc2cnccn2)CC1 | 3.15
Cc1nc(-c2ccccc2C(=O)O)cc(C2CCN(C(C)C)C2)n1 (stereo unspecified) | -13.1
COCCNC(=O)c1cc(C2CC2)nc2onc(C3CCNC3)c12 (stereo unspecified) | 7.55
CCOc1cccc(CNC(=O)NC2CC=CC2)c1OC(F)F | -49.1
Cc1ccc(Cl)c(NC(=O)NC2(C)CCOC2)c1 (stereo unspecified) | -46.7
Cc1ccc(NC2CCN(C(=O)CCC3CCCO3)CC2)nn1 (stereo unspecified) | -1.2

Compound | cytotoxicity at 10 µM [%]
CS(=O)(=O)CCn1ccc(NC(=O)Cc2ccccc2Cl)n1 | 13.6
CCOc1ccc(CN(C)C(=O)c2nc(N3CCCC3)ncc2Cl)cc1 | -33
CCc1nc(C)c(C(C)N(C)CCOC)s1 (stereo unspecified) | -6.35
COC1CCN(CCNC(=O)NCC(C)c2cccc(C)c2)CC1 (stereo unspecified) | -4.47
CNC(=O)c1cccnc1N1CCN(C/C=C/c2ccccc2)CC1 | -9.23
CN(C)c1ccccc1CN1CCC(N2CCCC2=O)CC1 | 5.02
CC(=O)Nc1ccc(CNc2cccc(OCCF)c2)cc1 | -5.35
CC(NC(=O)CCc1nc(C(C)(C)C)no1)c1nnc2n1CCC2 (stereo unspecified) | 12
Cn1cc(N2CCC(NC(=O)c3ccccc3Cl)C2=O)cn1 (stereo unspecified) | 4.35
O=S1(=O)CCN(c2nc(C3CC3)ns2)CC1 | 2.37
CC(C)n1cc(CN2CCCN(C(=O)c3ccco3)CC2)cn1 | -2.27
O=C(N1CCC(Oc2ccncc2)C1)C1(c2cccc(F)c2)CC1 (stereo unspecified) | -6.52
Cc1nc2n(n1)CC(NCC(=O)NCCCOC(C)C)CC2 (stereo unspecified) | -5.03
COc1ncccc1NC(=O)NC(C)(C)c1ncc(C)s1 | -9.44
CN(C(=O)CN1CCCC1c1cnn(C)c1)C1(C#N)CCCCC1 (stereo unspecified) | 1.41
Cc1ccc2cc(C(=O)N3CCN(C(=O)c4ccoc4)CC3)[nH]c2c1 | -43.6
CSC(C)C(=O)NS(=O)(=O)c1ccc(F)c(C(F)(F)F)c1 (stereo unspecified) | -6.52
COc1cccc(NC(=O)N(CCC(F)(F)F)C[C@H](O)CO)c1 | -9.48
CC(Cn1cccn1)NC(=O)NCCCN1CCc2ccccc21 (stereo unspecified) | -0.449
Cc1cc(CN2CCN(C(=O)NCCCc3cn[nH]c3C)CC2)on1 | -13.2
Cn1cc(NC(=O)NC2CCCN(c3ccccc3Cl)C2=O)cn1 (stereo unspecified) | -41.8
Cc1ncc(CN(C)CC(O)c2ccc(Br)cc2)s1 (stereo unspecified) | 7.12
CCc1nnsc1C(=O)N(C)Cc1ccc(C)o1 | -46.5

Compound | cytotoxicity at 10 µM [%]
CC1COCCN1C(=O)NCCCn1ccnc1 (stereo unspecified) | -44.9
CCc1nc(C(=O)NCc2ccc(N3CCNC(=O)C3)c(F)c2)c[nH]1 | -7.12
COc1ccccc1OCC(=O)NS(=O)(=O)c1ccccc1F | -18
Cc1noc(C)c1CNC(=O)N1CCC(C(O)c2ccccc2)CC1 (stereo unspecified) | -9.41
CNC(=O)COc1ccc(CNCc2ccc(F)cc2F)cc1 | -8.6
COCC1CN(S(=O)(=O)c2cccs2)Cc2ncnn2C1 (stereo unspecified) | -120
CS(=O)(=O)N1C[C@@H]2COC[C@]2(C(=O)NCCc2cccs2)C1 | -110
C[C@H](O)CNc1cc(-c2cn[nH]c2)ncn1 | -15.6
O=C(NCCN1CCOC1=O)c1cnc(-c2cccnc2)nc1 | 0.611
CSC(C)CCN1CCCn2nc(CNC(=O)C3CCC3)cc2C1 (stereo unspecified) | 0.812
O=C(O)c1cc(-c2cc[nH]n2)cc(S(=O)(=O)N2CCCCCC2)c1 | -4.88
CCc1ncc(C(=O)N2C[C@@H](C)O[C@@H](C)C2)cn1 | -4.34
CN(C)C(=O)NCC(=O)N1CCCC2(CCC(=O)N(CC3CC3)C2)C1 (stereo unspecified) | -8.38
COCCN1CC(Nc2nc(C3CCCC3)nc3c2cnn3C)CC1=O (stereo unspecified) | -1.18
Cc1ccc(CN2CCN(Cc3nccn3C)[C@H]3CS(=O)(=O)C[C@H]32)o1 | -3.65
N[C@@H]1CC[C@@H](NC(=O)c2ccccc2OC(F)(F)C(F)F)C1 | -4.85
COc1ccc(N2CCN(C[C@@H](C)CO)CC2=O)cc1 | 1.99
CCn1c(CN(C)C)nnc1C1CCN(Cc2cccc(F)c2F)CC1 | 1.49
CCCSCC(=O)N1CCCC(c2nccn2Cc2ccncc2)C1 (stereo unspecified) | 4.69
COc1ccccc1C1CNC(=O)c2nc(-c3cn(C)nc3C)[nH]c2C1 (stereo unspecified) | -1.07
Nc1ncc(CN2C[C@H](C3CC3)[C@@H](N)C2)cn1 | -44.6
CN(C)Cc1nnc(C2CCCN(Cc3ccc(Cl)s3)C2)n1C (stereo unspecified) | -11.1
CCOCCOc1ccccc1C(=O)N1C[C@H](C2CC2)[C@@H](N)C1 | -0.332

Compound | cytotoxicity at 10 µM [%]
CC(NCc1cc(O)c2cccc(F)c2n1)c1ccccc1O (stereo unspecified) | 4.28
CCc1nnc(CNC(=O)CCCN2CCCCC2)s1 | -15.4
COc1cccc(CN2CCN(Cc3ccc4nonc4c3)CC2=O)c1 | -1.98
OC1CCN(C2CCN(Cc3cnc(-c4cccs4)nc3)CC2)CC1 | -9.77
Cc1c(CNC(=O)C2CCCCCN2C)oc2ccccc12 (stereo unspecified) | 11.4
CSCCCNC(=O)c1coc(Cn2cnc3ccccc32)n1 | -6.33
CCC1CN(C(=O)c2ccc(=O)[nH]n2)CCC(=O)N1Cc1ccccc1 (stereo unspecified) | 10.4
CCCNC(=O)c1cc(OC)c(OC)cc1N(C)S(C)(=O)=O | -5.18
Cc1cc(=O)n(CC(=O)Nc2ccc(Cl)cc2)nc1C | -1.74
Cc1ccccc1CN1CC[C@@]2(O)CCN(C(=O)C3CCC3)C[C@H]2C1 | 27.9
OC1CCN(C2CCN(Cc3cccc(Cn4cccn4)c3)CC2)CC1 | -1.47
CC(C)(C)n1cc(C2=CCN(CCNC(N)=O)CC2)cn1 | -3.51
CN1CCC(N(CCc2ccccc2)C(=O)c2ccc(CO)cc2)CC1 | 1.63
CNC(=O)CC1CCN(Cc2nc(-c3ccc(SC)cc3)oc2C)CC1 | -8.97
Cc1nc(C)n(C2CCCN(C(=O)COc3ccccc3)C2)n1 (stereo unspecified) | -2.51
Cc1ccccc1-n1c(C)cc(C(=O)N2CCn3c(C)nnc3C2)c1C | -8.51
O=C(CCc1ccco1)Nc1cc(C(F)(F)F)c[nH]c1=O | 13.9
CCC1CCCCN1Cc1nc2c(cnn2C)c(=O)[nH]1 (stereo unspecified) | -3.18
COc1ccccc1C(=O)NS(=O)(=O)c1cccc(C#N)c1 | -6.52
O=S(=O)(NCc1ccccc1Cn1cncn1)N1CCCCC1 | 2.6
Cc1nn(C)c(Cl)c1C1CCCN1C(=O)c1cnccn1 (stereo unspecified) | -4.73
O=C(CCNC(=O)c1ccoc1)Nc1cc(F)ccc1F | -12.8
CC(C)c1nc(CC(=O)N2CCCC(n3cncn3)C2)cs1 (stereo unspecified) | -8.24

Compound | cytotoxicity at 10 µM [%]
Cc1ccc(C(=O)N2CCN(CC(O)c3ccc(F)cc3)CC2)s1 (stereo unspecified) | -8.93
COc1ccccc1C(=O)N1CCCC1Cn1cc(C)cn1 (stereo unspecified) | -6.49
Cc1nc(NCc2cccc(F)c2)cc(C2CCNCC2)n1 | 2.79
CN(C)C(=O)CN1C[C@H]2CN(Cc3cccc(F)c3)C(=O)[C@H]2C1 | -79.5
COCCN1CCOCC12CCN(C(=O)Cc1cccs1)CC2 | 10.8
Cn1nc(COc2cncnc2)c2c1CCN(Cc1ccccn1)C2 | 9.67
Cn1nccc1C(=O)N1CC[C@]2(C[C@H](OCc3ccccn3)CO2)C1 | -80.6
CC(=O)N1CCn2c(-c3cccc(F)c3)cnc2C12CCNCC2 | 4.98
c1ccc(CN2CCCn3nnc(COc4ccccn4)c3C2)nc1 | 8.43
COc1ncc(C2(O)CCN(Cc3cc(F)ccc3F)CC2)c(OC)n1 | -16.1
COc1ccc(S(=O)(=O)NCC(N)c2ccccc2)c(C)c1 (stereo unspecified) | 0.0381
O=C1C[C@H]2[C@@H](CCN2C(=O)Cc2cccs2)N1Cc1cccnc1 | 7.48
COCC1CN(Cc2cnn(C)c2)Cc2nn(C)cc21 (stereo unspecified) | -82.8
O=C(c1ccsc1)N1CCC2(CC1)COCCN(Cc1ccncc1)C2 | -89.6
COCCN(C)C1COC2(CCN(Cc3ccccn3)CC2)C1 (stereo unspecified) | -73.4
CN(C)c1ncc2c(n1)C1(CCN(Cc3ccccc3)C1)COC2 (stereo unspecified) | -5.07
O=C1CC2(CCN(CC3CC3)C2)CN1c1ccc2c(c1)OCO2 (stereo unspecified) | -2.47
O=C1CO[C@@H]2CN(C3CCOCC3)C[C@H]2N1Cc1cccc(F)c1 | -77
CN1CCN(Cc2cn3c(n2)CN(C(=O)c2ccccn2)CC3)CC1 | -5.7

Reference: ChEMBL document CHEMBL4513216, “Probing the Open Global Health Chemical Diversity Library for Multistage-Active Starting Points for Next-Generation Antimalarials” (ACS Infect Dis, 2020)
